In the library only some 4.5% were active in any assay of this set; here they are far more common.
OX1R antag-1 – OX1R (HCRTR1) antagonists, primary screen, fluorescence, CHO/OX1R cells, Fluo-8 calcium, orexin A. Orexin/Hypocretin receptor type 1 (Homo sapiens), O43613. 0.43% of 330,000 active. inhibition, % at 5 µM. Fluo-8 calcium fluorescence. AID 434989, 2010;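 active = inhibition above its plate's threshold, mean inhibition of all tested compounds on the plate plus 3 SD, cut at about 37% in these data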
Target sequence (O43613 whole entry, looked up): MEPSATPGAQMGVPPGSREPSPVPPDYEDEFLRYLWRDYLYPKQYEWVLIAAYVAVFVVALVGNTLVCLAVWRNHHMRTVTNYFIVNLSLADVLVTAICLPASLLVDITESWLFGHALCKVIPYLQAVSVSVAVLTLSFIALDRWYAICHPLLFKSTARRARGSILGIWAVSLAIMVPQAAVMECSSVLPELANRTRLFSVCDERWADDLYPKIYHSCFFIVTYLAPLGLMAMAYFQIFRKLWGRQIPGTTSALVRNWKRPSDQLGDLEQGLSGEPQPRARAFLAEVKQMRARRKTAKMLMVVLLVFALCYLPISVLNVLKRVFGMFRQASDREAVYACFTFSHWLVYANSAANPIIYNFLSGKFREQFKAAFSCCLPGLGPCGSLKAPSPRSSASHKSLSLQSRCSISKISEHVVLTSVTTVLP
CHO parental Ca – ATP-evoked calcium signal inhibitors, parental CHO, primary screen, counter-screen for OX1R antagonist project, cell-based, fluorescence, Fluo-8 calcium dye; parental CHO-K1, ATP-induced calcium, Fluo-8 fluorescence; 0.63% of 330,000 active; inhibition, % at 5.6 µM;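 active = inhibition above that plate's mean sample inhibition plus 3 SD, cut at about 26% in these data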
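material = parental CHO cells | also added = ATP as calcium-mobilizing challenge | dosing = single point at 5.6 µM | detection = intracellular calcium via Fluo-8 no-wash fluorescent dye | read-out = % inhibition | benchmarks = low control ATP plus DMSO, high control DMSO only | repeats = one well per compound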
TAAR1 antag – human TAAR1 antagonists, primary screen, Fluo-8 calcium fluorescence, CHO RD-HGA16 cells | AID 624466, 2012 | antagonist | 1.5% of 360,000 active | Trace amine-associated receptor 1 (Homo sapiens), Q96RJ0 | inhibition, % at 3 µM;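 active = inhibition above a per-plate cutoff, the mean inhibition of test compounds on that plate plus 3 SD, cut at about 49% in these data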
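Test system: hTAAR1-expressing CHO RD-HGA16 cells, Gα16-coupled; Probe or stimulus: EC80 β-phenethylamine stimulus; Compound dosing: single nominal final test compound concentration of 3 µM; Timing: 140 s kinetic read after compound, 140 s after agonist; Signal: Fluo-8 calcium-sensitive fluorescence; Measure: % inhibition of agonist calcium response; Controls: DMSO and EC80 PEA controls.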
OX1R antag-2 – antagonists of human orexin 1 receptor (OX1R). Orexin/Hypocretin receptor type 1 (Homo sapiens), O43613. OX1R-expressing cells, FRET antagonist read-out. inhibition, % at 6.6 µM. 1.8% of 330,000 active; in the data active = inhibition mostly above about 38%, no sharp cut-off; inactive = mostly below about 40%
GPR7 antagonist – GPR7 receptor antagonists, primary screen, cell-based, fluorescence, single concentration; Neuropeptides B/W receptor type 1 (Homo sapiens), P48145; GPR7-expressing cells, fluorescence antagonist assay; 1.1% of 290,000 active; inhibition, % at 4.4 µM; in the data active = inhibition above about 16%, passing the limit was not always enough;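 note: cells stimulated with the agonist NPW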
Target sequence (P48145 whole entry, looked up): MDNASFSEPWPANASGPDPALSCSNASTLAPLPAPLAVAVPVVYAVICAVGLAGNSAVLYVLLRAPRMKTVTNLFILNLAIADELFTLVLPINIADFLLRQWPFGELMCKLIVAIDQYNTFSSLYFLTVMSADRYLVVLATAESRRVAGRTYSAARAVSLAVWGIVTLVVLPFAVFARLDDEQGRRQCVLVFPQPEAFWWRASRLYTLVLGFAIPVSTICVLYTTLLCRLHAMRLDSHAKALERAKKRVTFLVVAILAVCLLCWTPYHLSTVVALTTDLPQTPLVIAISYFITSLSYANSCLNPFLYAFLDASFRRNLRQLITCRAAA
TAAR1 ag – human TAAR1 agonists, primary screen, Fluo-8 calcium fluorescence, CHO RD-HGA16 cells | Trace amine-associated receptor 1 (Homo sapiens), Q96RJ0 | vehicle wells 0%, saturating PEA agonist 100% | activation, % at 3 µM | 0.99% of 360,000 active | AID 624467, 2012;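 active = activation above the mean activation of all test compounds in the run plus 3 SD, cut at about 38% in these data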
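System: CHO-derived RD-HGA16 cells with stable Gα16 and human TAAR1. Times: 17-24 h plating, Fluo-8 75 min 37 °C, 30 min RT. Measured by: calcium-sensitive Fluo-8 signal, excitation 470-495, emission 515-575 nm. Read-out basis: % activation relative to PEA EC100 response. Control set: DMSO and PEA EC100. Repeats: no replicates (n 1).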
Large screens that a line does not name were inactive.

COc1ccccc1NC(=O)N1CCN(c2cccc(C(F)(F)F)c2)CC1	none
CC(C)COC(=O)c1cccc2c1-c1ccccc1/C2=N\O	CHO parental Ca 41
CCOc1ccc(/C=C2\SC(=S)NC2=O)cc1OC	none
COc1cc(NC(=S)NCCC(c2ccccc2)c2ccccc2)c(OC)cc1Cl	OX1R antag-2 57.7
C=CCn1c(SCC(=O)NC2(C)CCS(=O)(=O)C2)nc2ccccc21 (configuration not stated)	none (no result: GPR7 antagonist)
CCC(=O)N1CCC(C)(C(=O)Nc2ccc3c(c2)OCCO3)C1 (configuration not stated)	none (no result: OX1R antag-1, CHO parental Ca, OX1R antag-2, GPR7 antagonist)
Cc1ccc2nc(NC(=O)c3ccccn3)sc2c1	CHO parental Ca 27
CC1CCC(C(C)C)C(OC(=O)COC(=O)c2ccc(N)cc2)C1 (configuration not stated)	none
OC(c1ccc(F)c(F)c1)c1nc(-c2ccccc2)cs1 (configuration not stated)	none (no result: OX1R antag-1, CHO parental Ca, OX1R antag-2, GPR7 antagonist)
COc1ccc(C(N)c2csc(Nc3cc(Oc4ccccc4)ncn3)n2)cc1 (configuration not stated)	TAAR1 ag 38 (no result: OX1R antag-1, CHO parental Ca, OX1R antag-2, GPR7 antagonist)
CCOc1ccccc1C1C2C(=O)N(c3ccccc3)C(=O)C2ON1c1ccccc1 (configuration not stated)	TAAR1 antag 50
COc1ccc(C(O)c2ncc(-c3ccccc3)[nH]2)c(OC)c1 (configuration not stated)	none (no result: OX1R antag-1, CHO parental Ca, OX1R antag-2, GPR7 antagonist)
CCCCNC(=O)C1c2ccccc2OCC(=O)N1CCc1ccc(OC)c(OC)c1 (configuration not stated)	none (no result: OX1R antag-1, CHO parental Ca, OX1R antag-2, GPR7 antagonist)
Nc1ccc(CC(N)c2csc(Nc3cc(Oc4ccccc4)ncn3)n2)cc1 (configuration not stated)	none (no result: OX1R antag-1, CHO parental Ca, OX1R antag-2, GPR7 antagonist)
Cc1c(NC(=O)CCCN2C(=O)c3cccc4cccc(c34)C2=O)c(=O)n(-c2ccccc2)n1C	OX1R antag-2 42
Cc1ccc2c(c1)c(N=O)c(O)n2Cc1ccc(Cl)cc1	CHO parental Ca 36
O=C1C=C(O)CC(c2ccc(Cl)c(Cl)c2)C1 (configuration not stated)	none
O=c1oc2c3c(nn2c2ccccc12)CCCC3	OX1R antag-2 67
CCNC(=O)C1(C)CCCN(Cc2ccccc2-c2ccccc2)C1 (configuration not stated)	none (no result: OX1R antag-1, CHO parental Ca, OX1R antag-2, GPR7 antagonist)
CC1CCCCN1CCNC(=O)c1ccc2c(=O)n(Cc3ccc(Cl)cc3)c(=S)[nH]c2c1 (configuration not stated)	none
CC(=O)Nc1cccc(-c2ccnc3c2CC(C(=O)NCc2ccc(N4CCN(C)CC4)cc2)O3)c1 (configuration not stated)	none (no result: OX1R antag-1, CHO parental Ca, OX1R antag-2, GPR7 antagonist)
COc1ccc(S(=O)(=O)n2nc(-c3ccc(Cl)cc3)cc2N)cc1OC	GPR7 antagonist 18
O=C(C1CCN(S(=O)(=O)N2CCC3(CC2)OCCO3)CC1)N1CCN(Cc2ccccc2)CC1	GPR7 antagonist 21
O=C(NCCc1c[nH]c2ccccc12)OCCCCOC(=O)NCCc1c[nH]c2ccccc12	OX1R antag-1 60.8, TAAR1 antag 79.8, OX1R antag-2 60.7 (no result: GPR7 antagonist)
CC(C)c1ccc(NC(=O)CN(C)C2=NS(=O)(=O)c3ccccc32)cc1	none (no result: OX1R antag-1, CHO parental Ca, OX1R antag-2, GPR7 antagonist)
CSc1ccccc1NC(=O)C(=O)c1c[nH]c2ccccc12	OX1R antag-2 48
CC(C)CC(=O)N1CC=CC[C@@H](c2ccc(Cl)cc2)N(Cc2ccc(Cl)cc2)C(=O)[C@@H]1Cc1ccccc1	none (no result: OX1R antag-1, CHO parental Ca, OX1R antag-2, GPR7 antagonist)
CN(Cc1cccc2cnccc12)C(=O)CCc1nnc(CCc2ccccc2)o1	none
COc1ccc2[nH]c3c(NCCC4=CCCCC4)ncnc3c2c1	GPR7 antagonist 23 (no result: OX1R antag-1, CHO parental Ca, OX1R antag-2)
COc1ccc(/C=C2\SC(=O)N(CCNC(=O)Cc3coc4cc(C)ccc34)C2=O)cc1OC	OX1R antag-2 54.0
O=C(COc1ccccc1)Nc1nc2cc3c(cc2s1)OCO3	CHO parental Ca 31
c1ccc(Oc2nnc(-c3cccs3)c3ccccc23)cc1	none
O=C(c1ccccc1NS(=O)(=O)c1ccc([N+](=O)[O-])cc1[N+](=O)[O-])N1O[C@@H]2C=C[C@H]1C2	OX1R antag-2 46 (no result: GPR7 antagonist)
Cc1ccc2c(c1)C(=O)C(=O)N2CCOc1ccccc1	GPR7 antagonist 33
O=C(NCc1ccco1)c1cccn2c(=O)c3sccc3nc12	OX1R antag-2 42
CN1CCN(C(=O)c2ccc(-c3ccc(F)c(F)c3)c3ccoc23)CC1	none (no result: OX1R antag-1, CHO parental Ca, OX1R antag-2, GPR7 antagonist)
CC(C)(C)OC(=O)N[C@@H](Cc1ccccc1)c1nnc(S(=O)(=O)Cc2ccccc2)o1	CHO parental Ca 31.9
COc1ccc(/C=N/NC(=O)Cc2n[nH]c(=O)[nH]c2=O)cc1	none
CC(C)CN(C(=O)COC(=O)c1ccccc1SCC(=O)N1CCCC1)C1CCS(=O)(=O)C1 (configuration not stated)	none (no result: OX1R antag-1, CHO parental Ca, OX1R antag-2, GPR7 antagonist)
CC(=O)Nc1ccc(N=Cc2c(O)c(C(=O)Nc3ccccc3)cc3ccccc23)cc1	CHO parental Ca 31.2
CC(=O)Nc1ccc(S(=O)(=O)NCC2(N3CCOCC3)CCCCC2)cc1	none (no result: OX1R antag-1, CHO parental Ca, OX1R antag-2, GPR7 antagonist)
CCN(CC(=O)NCc1cccs1)C(=O)/C=C/c1cc(OC)c(OC)c(OC)c1	none (no result: OX1R antag-1, CHO parental Ca, OX1R antag-2, GPR7 antagonist)
Cc1ccc2nc(-c3ccc(NC(=O)CN(c4ccccc4C)S(C)(=O)=O)cc3)sc2c1	none
O=C(COC(=O)c1c[nH]c2ccccc12)Nc1ccccc1	none (no result: GPR7 antagonist)
CC(C)c1ccc(S(=O)(=O)N2CCN(C(=O)CN3C(=O)c4ccccc4C3=O)CC2)cc1	none (no result: GPR7 antagonist)
CC(=O)C(C)n1c(CN(C)Cc2ccccc2)nc2c1c(=O)n(C)c(=O)n2C (configuration not stated)	none
CC(NC(=O)COC(=O)/C(=C/c1cccs1)c1cccs1)c1ccccc1 (configuration not stated)	TAAR1 antag 52
O=C1C=C(c2ccc3c(c2)OCO3)C[C@@H](c2ccc(F)cc2)C1	none (no result: GPR7 antagonist)
CCOC(=O)C1CCN(C(=O)c2ccccc2NC(=O)C2=C(C)OCCS2)CC1	none
Cc1nc2cc(-c3ccc(Cl)cc3)nn2c(C)c1CCC(=O)NC(C)c1ccc2c(c1)OCCO2 (configuration not stated)	OX1R antag-2 49
CN(c1cccc(NC(=O)CN(c2ccc(Cl)c(Cl)c2)S(=O)(=O)c2ccccc2)c1)S(C)(=O)=O	TAAR1 antag 57
CCn1c2ccccc2c(=O)c2ccccc21	OX1R antag-2 67
COc1ccc(-c2n[nH]c(C)c2-c2ccc(Cl)cc2)c(O)c1	CHO parental Ca 98
CCc1nc(C)cn1S(=O)(=O)c1cc(C)c(OC)c(C)c1C	CHO parental Ca 31
CCn1c2ccccc2c2cc([N+](=O)[O-])ccc21	none
Nc1nc(NCc2ccc(Cl)cc2)nc(NCCO)c1[N+](=O)[O-]	TAAR1 ag 45
Nc1[nH]c(C(=O)c2ccccc2)c(-c2ccccc2[N+](=O)[O-])c1C(=O)NCCc1c[nH]c2ccccc12	none (no result: OX1R antag-1, CHO parental Ca, OX1R antag-2, GPR7 antagonist)
